Measured values taken from ChEMBL document CHEMBL1649231, “In vitro activities of panduratin A against clinical Staphylococcus strains” (2009).
Converted amounts (≈) assume the structure as drawn.

What was measured:
Assay type in all cases: functional
Staphylococcus aureus [1] = test: Antimicrobial activity against methicillin-resistant Staphylococcus aureus after 24 hrs by broth microdilution method
How it was run: (§1)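 Clinical isolates came from blood, body fluids, genital secretions, pus or sputum, identified conventionally or by Vitek. MICs were run by CLSI M7-A6 broth microdilution in Mueller-Hinton broth with 5 × 10^5 CFU/ml inoculum. Agents were twofold serially diluted, starting from 10% DMSO. Drug-free and uninoculated controls were included. Plates were incubated aerobically at 37°C for 24 h; MIC is the lowest concentration giving no visible growth.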

[2] = system: Staphylococcus haemolyticus; test: Antimicrobial activity against methicillin-resistant coagulase-negative Staphylococcus haemolyticus assessed as resistant isolates after 24 hrs by broth microdilution method
[3] = system: Staphylococcus haemolyticus; test: Antimicrobial activity against methicillin-resistant coagulase-negative Staphylococcus haemolyticus after 24 hrs by broth microdilution method; how it was run: as §1
[4] = system: Staphylococcus epidermidis; test: Antimicrobial activity against methicillin-resistant coagulase-negative Staphylococcus epidermidis assessed as resistant isolates after 24 hrs by broth microdilution method
[5] = system: Staphylococcus epidermidis; test: Antimicrobial activity against methicillin-resistant coagulase-negative Staphylococcus epidermidis assessed as susceptible isolates after 24 hrs by broth microdilution method
Staphylococcus hominis [6] = test: Bactericidal activity against methicillin-resistant coagulase-negative Staphylococcus hominis after 24 hrs by plate counting method
Staphylococcus aureus [7] = test: Bactericidal activity against methicillin-susceptible Staphylococcus aureus after 24 hrs by plate counting method
How it was run: (§2)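 Clinical staphylococcal isolates from patient body fluids, blood, genital secretions, pus or sputum; species by conventional methods or Vitek. Twofold dilutions in Mueller-Hinton broth, inoculum 5 × 10^5 CFU/ml, 37°C aerobic 24 h (CLSI M7-A6 microdilution). About 100 μl from each well without visible growth spread on MHA; 37°C 24 h. MBC = lowest concentration giving no growth on agar.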

Staphylococcus hominis [8] = test: Antimicrobial activity against methicillin-resistant coagulase-negative Staphylococcus hominis after 24 hrs by broth microdilution method; how it was run: as §1
Staphylococcus aureus [9] = test: Antimicrobial activity against methicillin-susceptible Staphylococcus aureus assessed as susceptible isolates after 24 hrs by broth microdilution method
Staphylococcus aureus [10] = test: Antimicrobial activity against methicillin-resistant Staphylococcus aureus assessed as susceptible isolates after 24 hrs by broth microdilution method
Mammaliicoccus sciuri [11] = test: Antimicrobial activity against methicillin-resistant coagulase-negative Staphylococcus sciuri assessed as susceptible isolates after 24 hrs by broth microdilution method
Mammaliicoccus sciuri [12] = test: Antimicrobial activity against methicillin-resistant coagulase-negative Staphylococcus sciuri assessed as resistant isolates after 24 hrs by broth microdilution method
Staphylococcus hominis [13] = test: Antimicrobial activity against methicillin-susceptible coagulase-negative Staphylococcus hominis after 24 hrs by broth microdilution method; how it was run: as §1
Staphylococcus hominis [14] = test: Antimicrobial activity against methicillin-susceptible coagulase-negative Staphylococcus hominis assessed as susceptible isolates after 24 hrs by broth microdilution method
[15] = system: Staphylococcus epidermidis; test: Antimicrobial activity against methicillin-susceptible coagulase-negative Staphylococcus epidermidis after 24 hrs by broth microdilution method; how it was run: as §1
Staphylococcus simulans = test: Bactericidal activity against methicillin-susceptible coagulase-negative Staphylococcus simulans after 24 hrs by plate counting method; how it was run: as §2
Staphylococcus aureus [16] = test: Antimicrobial activity against methicillin-resistant Staphylococcus aureus assessed as intermediate resistant isolates after 24 hrs by broth microdilution method
Staphylococcus aureus [17] = test: Antimicrobial activity against methicillin-susceptible Staphylococcus aureus assessed as intermediate resistant isolates after 24 hrs by broth microdilution method
[18] = system: Staphylococcus haemolyticus; test: Antimicrobial activity against methicillin-resistant coagulase-negative Staphylococcus haemolyticus assessed as intermediate resistant isolates after 24 hrs by broth microdilution method
Staphylococcus hominis [19] = test: Antimicrobial activity against methicillin-resistant coagulase-negative Staphylococcus hominis assessed as intermediate resistant isolates after 24 hrs by broth microdilution method

Compound	MIC50 (Staphylococcus aureus [1]) [µg/mL]	MIC90 (Staphylococcus aureus [1]) [µg/mL]	Activity [2] [%]	MIC50 [3] [µg/mL]	MIC90 [3] [µg/mL]	Activity [4] [%]	Activity [5] [%]	MBC50 (Staphylococcus hominis [6]) [µg/mL]	MBC50 (Staphylococcus aureus [7]) [µg/mL]	MBC90 (Staphylococcus aureus [7]) [µg/mL]	MIC50 (Staphylococcus hominis [8]) [µg/mL]	MIC90 (Staphylococcus hominis [8]) [µg/mL]	Activity (Staphylococcus aureus [9]) [%]	Activity (Staphylococcus aureus [10]) [%]	Activity (Mammaliicoccus sciuri [11]) [%]	Activity (Mammaliicoccus sciuri [12]) [%]	MIC50 (Staphylococcus hominis [13]) [µg/mL]	MIC90 (Staphylococcus hominis [13]) [µg/mL]	Activity (Staphylococcus hominis [14]) [%]	MIC50 [15] [µg/mL]	further results
CN(C)[C@@H]1C(O)=C(C(N)=O)C(=O)[C@@]2(O)C(O)=C3C(=O)c4c(O)cccc4[C@@](C)(O)[C@H]3C[C@@H]12 [TETRACYCLINE]	16 (≈ 36 µM)	32 (≈ 72 µM)	75	1 (≈ 2.25 µM)	64 (≈ 144 µM)	75	18	4 (≈ 9 µM)	8 (≈ 18 µM)	32 (≈ 72 µM)	1 (≈ 2.25 µM)	64 (≈ 144 µM)	70	30	7	75	0.5 (≈ 1.13 µM)	32 (≈ 72 µM)	69	0.5 (≈ 1.13 µM)	MBC (Staphylococcus hominis [6]; Staphylococcus hominis, 24 h): 0.5 µg/mL (≈ 1.13 µM); MBC (Staphylococcus aureus [7]; Staphylococcus aureus, 24 h): 1 µg/mL (≈ 2.25 µM); MIC (Staphylococcus hominis [13]): 0.5 µg/mL (≈ 1.13 µM); MIC [15]: 0.5 µg/mL (≈ 1.13 µM); MIC90 [15]: 32 µg/mL (≈ 72 µM); MBC50 (Staphylococcus simulans): 8 µg/mL (≈ 18 µM); MBC90 (Staphylococcus simulans): 128 µg/mL (≈ 288 µM); MBC (Staphylococcus simulans; Staphylococcus simulans, 24 h): 1 µg/mL (≈ 2.25 µM); Activity (Staphylococcus aureus [16]): 0%; Activity (Staphylococcus aureus [17]): 19%; Activity [18]: 7%; Activity (Staphylococcus hominis [19]): 7%
CN[C@H](CC(C)C)C(=O)N[C@H]1C(=O)N[C@@H](CC(N)=O)C(=O)N[C@H]2C(=O)N[C@H]3C(=O)N[C@H](C(=O)N[C@H](C(=O)O)c4cc(O)cc(O)c4-c4cc3ccc4O)[C@H](O)c3ccc(c(Cl)c3)Oc3cc2cc(c3O[C@@H]2O[C@H](CO)[C@@H](O)[C@H](O)[C@H]2O[C@H]2C[C@](C)(N)[C@H](O)[C@H](C)O2)Oc2ccc(cc2Cl)[C@H]1O [VANCOMYCIN]	0.5 (≈ 0.345 µM)	0.5 (≈ 0.345 µM)	0	0.125 (≈ 0.0863 µM)	2 (≈ 1.38 µM)	0	100	2 (≈ 1.38 µM)	1 (≈ 0.69 µM)	2 (≈ 1.38 µM)	0.125 (≈ 0.0863 µM)	2 (≈ 1.38 µM)	100	100	0	0	0.25 (≈ 0.173 µM)	1 (≈ 0.69 µM)	100	0.25 (≈ 0.173 µM)	MIC [3]: 0.125 µg/mL (≈ 0.0863 µM); MBC90 (Staphylococcus hominis [6]): 4 µg/mL (≈ 2.76 µM); MBC (Staphylococcus hominis [6]; Staphylococcus hominis, 24 h): 0.5 µg/mL (≈ 0.345 µM); MBC (Staphylococcus aureus [7]; Staphylococcus aureus, 24 h): 0.25 µg/mL (≈ 0.173 µM); MIC (Staphylococcus hominis [8]): 0.125 µg/mL (≈ 0.0863 µM); MIC90 [15]: 1 µg/mL (≈ 0.69 µM); MBC50 (Staphylococcus simulans): 1 µg/mL (≈ 0.69 µM); MBC90 (Staphylococcus simulans): 4 µg/mL (≈ 2.76 µM); MBC (Staphylococcus simulans; Staphylococcus simulans, 24 h): 0.125 µg/mL (≈ 0.0863 µM); Activity (Staphylococcus aureus [16]): 0%; Activity (Staphylococcus aureus [17]): 0%; Activity [18]: 0%; Activity (Staphylococcus hominis [19]): 0%
GENTAMICIN	32	64	48	8	64	48	45	8	8	128	8	64	52	15	7	48	0.125	32	73	0.125	MBC (Staphylococcus hominis [6]): 0.25 µg/mL; MBC90 (Staphylococcus hominis [6]): 128 µg/mL; MBC (Staphylococcus aureus [7]): 0.5 µg/mL; MIC90 [15]: 32 µg/mL; MBC (Staphylococcus simulans): 0.25 µg/mL; MBC50 (Staphylococcus simulans): 1 µg/mL; MBC90 (Staphylococcus simulans): 64 µg/mL; Activity (Staphylococcus aureus [16]): 22%; Activity (Staphylococcus aureus [17]): 0%; Activity [18]: 7%; Activity (Staphylococcus hominis [19]): 7%
